In article PMC9262120 (Chembiochem : a European journal of chemical biology, 2022):

Legend:
CPMV = assay: Cross-reactivity ELISA, CPMV; format: binding, cowpea mosaic virus; details: conclusion
In short: (§1)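 Wells coated with 10 µg virus or VLP in 0.1 M bicarbonate, pH 8.6, overnight at 4 °C, then blocked with 5% BSA for 1 h at RT. 10^9 pfu phage in 5% BSA were added for 1 h, followed by 0.5% TBST washes. Detection used HRP anti-M13 (1:500, 1 h) and TMB for 10 min in the dark, read at 370 nm. Controls were empty M13KE phage and BSA-coated wells.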

TMV [1] = assay: ELISA with biotinylated peptide on streptavidin plates; format: binding, Tobacco mosaic virus; details: CPMV-specific vs TMV-specific biotinylated peptide, Figure S3
In short: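 0.1 µg biotinylated peptide was bound to streptavidin-coated plates for 1 h at RT; control wells received 5% BSA without peptide. Plates were blocked with 5% BSA, then 10 µg TMV was added for 1 h. Detection used rabbit anti-TMV polyclonal (1:1000, 1 h), then HRP goat anti-rabbit (1:10,000, 1 h), then TMB for 5–10 min. Reactions were stopped with 2 M H₂SO₄ and read at 450 nm.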

TMGMV = assay: Cross-reactivity ELISA, TMGMV; format: binding, tobacco mild green mosaic virus; details: conclusion
In short: as §1

BSA = assay: Off-target binding to blocking agent BSA; parameters: species or system bovine
TMV [2] = assay: TMV–TBPT25-FITC ELISA; format: binding, Tobacco mosaic virus; details: varying TMV coated on plates; Figure S5
[3] = target: T1, tobacco mild green mosaic virus particles (tobacco mild green mosaic virus, UniProt P03579 1-159); assay: ELISA
T1 sequence: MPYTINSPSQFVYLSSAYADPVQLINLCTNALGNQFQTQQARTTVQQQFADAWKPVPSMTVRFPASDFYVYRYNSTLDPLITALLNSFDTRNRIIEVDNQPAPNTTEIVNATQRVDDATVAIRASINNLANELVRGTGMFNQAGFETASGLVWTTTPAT

## H-GHRCRGGVCYKK-OH (cysteine pairing not given here) [TBPT25]
CPMV
  off-target binding to CPMV: Some off-target binding
TMV [1]
  TMV binding, random peptide comparison: TMV binding to the TMV-specific TBPT25 was confirmed
TMGMV
  off-target binding to TMGMV: Some off-target binding
BSA
  off-target binding to BSA: Some off-target binding

## H2N-GHRCRGGVCYKKKGGGSK/FITC/-CO2H [TBPT25-FITC]
TMV [2]
  concentration dependence of binding: the more TMV coated onto the plates, the higher signal

## GHRCRGGVCYKK (designed binder) [monoclonal phage T25 (M13 phage displaying [residues removed])]
[3]
  fold less binding than to TMV: 1.2 fold
